# Data published in PMC11600170 (JACS Au, 2024).
# Key:
# MOLM13 cells [1] = assay: RNA-seq with differential expression, KEGG enrichment and GSEA in MOLM13 cells; assay type: cell-based, human; conditions: 200 nM, 24 h, fold change ≥2 and adjusted p-value ≤0.05
# MOLM13 cells [2] = assay: Cell viability / antiproliferation assay in MOLM13 cells; assay type: cell-based, human; conditions: 72-h viability, CRBN WT and CRBN-null HEK293T and MOLM13 cells, 10 μM and 1 μM
# In short: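 Screening ran as a 72-h viability assay in CRBN wild-type and CRBN-null (knockout) HEK293T and MOLM13 cells. Lenalidomide and CC-885 served as controls. MOLM13 CRBN WT and KO cells were tested in biological triplicates, and the assay was repeated in three separate experiments.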
Structure (SMILES),number of differentially expressed genes (DEGs) (MOLM13 cells [1]),activity in CRBN-dependent proliferation screen (MOLM13 cells [2])
CN1CCc2[nH]c(-c3ccnc(NC(=O)[C@@H](CC(F)F)c4ccc(F)cc4)c3)c(Nc3ccccc3)c2C1=O [BAY-204],"5,020 genes",–
Nc1cccc2c1CN(C1CCC(=O)NC1=O)C2=O (stereo not drawn) [lenalidomide],–,minimal activity
Cc1ccc(NC(=O)NCc2ccc3c(c2)CN(C2CCC(=O)NC2=O)C3=O)cc1Cl (stereo not drawn) [CC-885],–,nonselective profile
